Measurements taken from ChEMBL document CHEMBL1649289, “Paradoxical growth of Candida dubliniensis does not preclude in vivo response to echinocandin therapy” (2009).
In brackets after ≈: the same amount, converted by molar mass. Starred links: 1 amine or outer side, 2 acyl side, 3 side chain; linkers in the order of their positions; H or OH if unused. Positions of bridges follow the written chain, without caps; N, C: chain ends. Non-standard residues stand in square brackets, D forms with d. Residues, ends and D or L forms follow the SMILES beside them. *: point of attachment. hTyr(3S-OH,4S-OH,3'-OSO3H) = N[C@H](C(=O)O)[C@H](O)[C@@H](O)c1ccc(O)c(OS(=O)(=O)O)c1; Orn(4R-OH,5R-OH) = O=C([C@H](C[C@@H](O)[C@@H](O)N[*:3])N[*:1])[*:2]; Pro(3S-OH,4S-Me) = C[C@H]1CN[C@H](C(=O)O)[C@H]1O; X1 = CCCCCOc1ccc(-c2cc(-c3ccc(C(=O)*)cc3)no2)cc1; Gln(3R-OH) = NC(=O)C[C@@H](O)[C@H](N)C(=O)O; Hyp = O=C(O)[C@@H]1C[C@@H](O)CN1

How the values were obtained:
Assay type in all cases: functional
Candida dubliniensis [1] = test: Antifungal activity against Candida dubliniensis 9453 after 24 hrs; conditions: Candida dubliniensis, 9453, 24 h
How it was run: (§1)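 CLSI M27-A3 broth microdilution. Yeast inoculum was adjusted with a hemocytometer. MIC was read at 24 h or 48 h as the lowest concentration giving 50% growth inhibition.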

Candida dubliniensis [2] = test: Antifungal activity against Candida dubliniensis 9453 after 48 hrs; conditions: Candida dubliniensis, 9453, 48 h; how it was run: as §1
Candida dubliniensis [3] = test: Antifungal activity against Candida dubliniensis 9456 after 24 hrs; conditions: Candida dubliniensis, 9456, 24 h; how it was run: as §1
Candida dubliniensis [4] = test: Antifungal activity against Candida dubliniensis 9456 after 48 hrs; conditions: Candida dubliniensis, 9456, 48 h; how it was run: as §1
Candida dubliniensis [5] = test: Antifungal activity against Candida dubliniensis 10031 after 24 hrs; conditions: Candida dubliniensis, 10031, 24 h; how it was run: as §1
Candida dubliniensis [6] = test: Antifungal activity against Candida dubliniensis 10031 after 48 hrs; conditions: Candida dubliniensis, 10031, 48 h; how it was run: as §1
Candida dubliniensis [7] = test: Antifungal activity against Candida dubliniensis 10032 after 24 hrs; conditions: Candida dubliniensis, 10032, 24 h; how it was run: as §1
Candida dubliniensis [8] = test: Antifungal activity against Candida dubliniensis 10032 after 48 hrs; conditions: Candida dubliniensis, 10032, 48 h; how it was run: as §1
Candida dubliniensis [9] = test: Antifungal activity against Candida dubliniensis 10033 after 24 hrs; conditions: Candida dubliniensis, 10033, 24 h; how it was run: as §1
Candida dubliniensis [10] = test: Antifungal activity against Candida dubliniensis 10033 after 48 hrs; conditions: Candida dubliniensis, 10033, 48 h; how it was run: as §1
Candida dubliniensis [11] = test: Antifungal activity against Candida dubliniensis 10034 after 24 hrs; conditions: Candida dubliniensis, 10034, 24 h; how it was run: as §1
Candida dubliniensis [12] = test: Antifungal activity against Candida dubliniensis 10034 after 48 hrs; conditions: Candida dubliniensis, 10034, 48 h; how it was run: as §1
Candida dubliniensis [13] = test: Antifungal activity against Candida dubliniensis 10035 after 24 hrs; conditions: Candida dubliniensis, 10035, 24 h; how it was run: as §1
Candida dubliniensis [14] = test: Antifungal activity against Candida dubliniensis 10035 after 48 hrs; conditions: Candida dubliniensis, 10035, 48 h; how it was run: as §1
Candida dubliniensis [15] = test: Antifungal activity against Candida dubliniensis 9453 by hemocytometry
How it was run: (§2)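 Minimal fungicidal concentration from the broth dilution test, defined as the lowest drug level giving ≥99.9% reduction in CFU/ml. Inocula were adjusted by hemocytometer.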

Candida dubliniensis [16] = test: Antifungal activity against Candida dubliniensis 9456 by hemocytometry; how it was run: as §2
Candida dubliniensis [17] = test: Antifungal activity against Candida dubliniensis 10031 by hemocytometry; how it was run: as §2
Candida dubliniensis [18] = test: Antifungal activity against Candida dubliniensis 10032 by hemocytometry; how it was run: as §2
Candida dubliniensis [19] = test: Antifungal activity against Candida dubliniensis 10033 by hemocytometry; how it was run: as §2
Candida dubliniensis [20] = test: Antifungal activity against Candida dubliniensis 10034 by hemocytometry; how it was run: as §2
Candida dubliniensis [21] = test: Antifungal activity against Candida dubliniensis FMR 10032 infected in immunosuppressed OF1 mouse assessed as fungal count in kidney at 1 mg/kg/day, iv […]
How it was run: (§3)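 Male OF1 mice, 10 per group, were immunosuppressed on infection day with cyclophosphamide 200 mg/kg i.p. plus 5-fluorouracil 150 mg/kg i.v., then challenged i.v. with 1.5 × 10^5 CFU. Drug was given at 1 mg/kg i.v. once daily for 5 days, starting 24 h after challenge. One day after treatment ended, kidney and spleen homogenates were plated in 10-fold dilutions on Sabouraud agar (35°C, 3 days) and mean log10 CFU was reported.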

Candida dubliniensis [22] = test: Antifungal activity against Candida dubliniensis FMR 10034 infected in OF1 mouse assessed as fungal count in spleen at 1 mg/kg/day, iv […]
How it was run: (§4)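 Immunocompetent male OF1 mice, 10 per group, were challenged i.v. with 1.5 × 10^7 CFU. Drug was given i.v. once daily at 1 or 10 mg/kg for 3 days, starting 24 h post-challenge; controls were untreated. Mice were killed 1 day after the last dose. Kidneys and spleen were homogenized in saline, serial 10-fold dilutions were plated on Sabouraud agar at 35°C for 3 days, and mean log10 CFU was reported.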

Candida dubliniensis [23] = test: Antifungal activity against Candida dubliniensis 10034 assessed as compound concentration at which paradoxical growth of observed after 48 hrs
How it was run: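 In the same broth dilution (CLSI M27-A3) tests, read at 24 or 48 h, this is the range of drug concentrations over which paradoxical growth appeared. It was not set when growth occurred across the whole tested range (trailing).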

Candida dubliniensis [24] = test: Antifungal activity against Candida dubliniensis FMR 10032 infected in OF1 mouse assessed as fungal count in kidney at 10 mg/kg/day, iv […]; how it was run: as §4
Candida dubliniensis [25] = test: Antifungal activity against Candida dubliniensis FMR 10032 infected in OF1 mouse assessed as fungal count in kidney at 1 mg/kg/day, iv […]; how it was run: as §4
Candida dubliniensis [26] = test: Antifungal activity against Candida dubliniensis FMR 10032 infected in OF1 mouse assessed as fungal count in spleen at 10 mg/kg/day, iv […]; how it was run: as §4
Candida dubliniensis [27] = test: Antifungal activity against Candida dubliniensis FMR 10032 infected in OF1 mouse assessed as fungal count in spleen at 1 mg/kg/day, iv […]; how it was run: as §4
Candida dubliniensis [28] = test: Antifungal activity against Candida dubliniensis FMR 10034 infected in OF1 mouse assessed as fungal count in kidney at 10 mg/kg/day, iv […]; how it was run: as §4
Candida dubliniensis [29] = test: Antifungal activity against Candida dubliniensis FMR 10034 infected in OF1 mouse assessed as fungal count in kidney at 1 mg/kg/day, iv […]; how it was run: as §4
Candida dubliniensis [30] = test: Antifungal activity against Candida dubliniensis FMR 10034 infected in OF1 mouse assessed as fungal count in spleen at 10 mg/kg/day, iv […]; how it was run: as §4
Candida dubliniensis [31] = test: Antifungal activity against Candida dubliniensis FMR 10032 infected in immunosuppressed OF1 mouse assessed as fungal count in spleen at 1 mg/kg/day, iv […]; how it was run: as §3
Candida dubliniensis [32] = test: Antifungal activity against Candida dubliniensis FMR 10034 infected in immunosuppressed OF1 mouse assessed as fungal count in kidney at 1 mg/kg/day, iv […]; how it was run: as §3
Candida dubliniensis [33] = test: Antifungal activity against Candida dubliniensis FMR 10034 infected in immunosuppressed OF1 mouse assessed as fungal count in spleen at 1 mg/kg/day, iv […]; how it was run: as §3

SMILES: CCCCCOc1ccc(-c2cc(-c3ccc(C(=O)N[C@H]4C[C@@H](O)[C@@H](O)NC(=O)[C@@H]5[C@@H](O)[C@@H](C)CN5C(=O)[C@H]([C@H](O)CC(N)=O)NC(=O)[C@H]([C@H](O)[C@@H](O)c5ccc(O)c(OS(=O)(=O)O)c5)NC(=O)[C@@H]5C[C@@H](O)CN5C(=O)[C@H]([C@@H](C)O)NC4=O)cc3)no2)cc1 [MICAFUNGIN] (X1-[Orn(4R-OH,5R-OH)]T[Hyp][hTyr(3S-OH,4S-OH,3'-OSO3H)][Gln(3R-OH)][Pro(3S-OH,4S-Me)]; lactam 1-C)
- MIC50 (Candida dubliniensis [1]): 0.125 µg/mL (≈ 0.0984 µM)
- MIC50 (Candida dubliniensis [2]): 0.125 µg/mL (≈ 0.0984 µM)
- MIC50 (Candida dubliniensis [3]): 0.06 µg/mL (≈ 0.0472 µM)
- MIC50 (Candida dubliniensis [4]): 0.125 µg/mL (≈ 0.0984 µM)
- MIC50 (Candida dubliniensis [5]): 0.125 µg/mL (≈ 0.0984 µM)
- MIC50 (Candida dubliniensis [6]): 0.125 µg/mL (≈ 0.0984 µM)
- MIC50 (Candida dubliniensis [7]): < 0.03 µg/mL
- MIC50 (Candida dubliniensis [8]): 0.125 µg/mL (≈ 0.0984 µM)
- MIC50 (Candida dubliniensis [9]): 0.125 µg/mL (≈ 0.0984 µM)
- MIC50 (Candida dubliniensis [10]): 0.25 µg/mL (≈ 0.197 µM)
- MIC50 (Candida dubliniensis [11]): 0.06 µg/mL (≈ 0.0472 µM)
- MIC50 (Candida dubliniensis [12]): 0.125 µg/mL (≈ 0.0984 µM)
- MIC50 (Candida dubliniensis [13]): 0.03 µg/mL (≈ 0.0236 µM)
- MIC50 (Candida dubliniensis [14]): 0.03 µg/mL (≈ 0.0236 µM)
- MFC (Candida dubliniensis [15]): > 16 µg/mL
- MFC (Candida dubliniensis [16]): > 16 µg/mL
- MFC (Candida dubliniensis [17]): > 16 µg/mL
- MFC (Candida dubliniensis [18]): 4 µg/mL (≈ 3.15 µM)
- MFC (Candida dubliniensis [19]): 2 µg/mL (≈ 1.57 µM)
- MFC (Candida dubliniensis [20]): > 16 µg/mL
- log10cfu (Candida dubliniensis [21]): 5.47
- log10cfu (Candida dubliniensis [22]): 4.79
- Activity (Candida dubliniensis [23]): 2 µg/mL
- log10cfu (Candida dubliniensis [24]): 3.23
- log10cfu (Candida dubliniensis [25]): 4.25
- log10cfu (Candida dubliniensis [26]): 3.58
- log10cfu (Candida dubliniensis [27]): 3.97
- log10cfu (Candida dubliniensis [28]): 4.69
- log10cfu (Candida dubliniensis [29]): 6.33
- log10cfu (Candida dubliniensis [30]): 4.18
- log10cfu (Candida dubliniensis [31]): 2.62
- log10cfu (Candida dubliniensis [32]): 6.47
- log10cfu (Candida dubliniensis [33]): 3.26
